Reference: ChEMBL document CHEMBL1145091, “Ring-expanded ("fat") nucleoside and nucleotide analogues exhibit potent in vitro activity against flaviviridae NTPases/helicases, including those of the West Nile virus, hepatitis C virus, and Japanese encephalitis virus” (J Med Chem, 2003)

How the values were obtained:
Hepatitis C virus [1] = assay: Tested for inhibition against Helicase activity of hepatitis C virus (HCV) in presence of ATP adjusted to 105 uM and 4.7 pM of DNA substrate; type: functional, Hepacivirus hominis
How it was run: (§1)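 Unwinding of a 32P 5'-end-labelled partial duplex (26-mer released strand on 40-mer template; DNA or RNA as per line, 4.7 pM nucleotide base), using purified NTPase/helicase (2 pmol WNV from infected Vero E6 medium; 0.5 pmol HCV or 4 pmol JEV NS3 domain, or 0.2 pmol Suv3(Δ1–159), E. coli-expressed). ATP was set at each enzyme's ATPase Km: WNV 9.5 μM, HCV 105 μM, JEV 235 μM, Suv3 4.2 μM. The reaction ran in pH 7.5 Tris with 2 mM MgCl2 for 30 min at 30 °C.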

[2] = tested on: Japanese encephalitis virus; assay: Tested for inhibition against Helicase activity of Japanese encephalitis virus (JEV) in presence of ATP adjusted to 235 uM and 4.7 pM of DNA substrate; type: functional; how it was run: as §1
[3] = Tested for inhibition against Helicase activity of human NTPase/Helicase Suv3 (delta1-159) in presence of ATP adjusted to 4.2 uM and 4.7 pM of DNA substrate; type: functional; how it was run: as §1
West Nile virus [4] = assay: Tested for inhibition against Helicase activity of west nile virus (WNV) in presence of ATP adjusted to 9.5 uM and 4.7 pM of DNA substrate; type: functional; how it was run: as §1
Hepatitis C virus [5] = assay: Tested for inhibition against Helicase activity of hepatitis C virus (HCV) in presence of ATP adjusted to 105 uM and 4.7 pM of RNA duplex substrate; type: functional, Hepacivirus hominis; how it was run: as §1
[6] = tested on: Japanese encephalitis virus; assay: Tested for inhibition against Helicase activity of Japanese encephalitis virus (JEV) in presence of ATP adjusted to 235 uM and 4.7 pM of RNA duplex substrate; type: functional; how it was run: as §1
[7] = Tested for inhibition against Helicase activity of human NTPase/Helicase Suv3 (delta1-159) in presence of ATP adjusted to 4.2 uM and 4.7 pM of RNA duplex substrate; type: functional; how it was run: as §1
West Nile virus [8] = assay: Tested for inhibition against Helicase activity of west nile virus (WNV) in presence of ATP adjusted to 9.5 uM and 4.7 pM of RNA duplex substrate; type: functional; how it was run: as §1
Hepatitis C virus [9] = assay: Tested for activating effect of hepatitis C virus (HCV) in presence of ATP adjusted to 105 uM and 4.7 pM of DNA substrate; type: functional, Hepacivirus hominis; how it was run: as §1
West Nile virus [10] = assay: Tested for activating effect of west nile virus (WNV) in presence of ATP adjusted to […] and 4.7 pM of DNA substrate; type: functional
Hepatitis C virus [11] = assay: Tested for inhibition against 1.05 nM ATPase activity of hepatitis C virus (HCV) in presence of ATP adjusted to 1*10e-5 of Km of enzyme; type: functional, Hepacivirus hominis
How it was run: (§2)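 ATPase assay measuring 33Pi released from [γ-33P]ATP. Enzymes were 2 pmol WNV, 0.5 pmol HCV, 4 pmol JEV or 0.2 pmol Suv3(Δ1–159). The reaction ran in pH 7.5 Tris with 2 mM MgCl2 and 0.1 mg/mL BSA for 30 min at 30 °C and was stopped with activated charcoal; supernatant was scintillation-counted.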

Hepatitis C virus [12] = assay: Tested for inhibition against 1.05 nM ATPase activity of hepatitis C virus (HCV) in presence of ATP adjusted to 1*10e-4 of Km of enzyme; type: functional, Hepacivirus hominis; how it was run: as §2
[13] = tested on: Japanese encephalitis virus; assay: Tested for inhibition against 2.35 nM ATPase activity of Japanese encephalitis virus (JEV) in presence of ATP adjusted to 1*10e-5 of Km of enzyme; type: functional; how it was run: as §2
[14] = tested on: Japanese encephalitis virus; assay: Tested for inhibition against […] ATPase activity of Japanese encephalitis virus (JEV) in presence of ATP adjusted to 1*10e-4 of Km of enzyme; type: functional; how it was run: as §2
[15] = Tested for inhibition against 42 nM ATPase activity of human NTPase/Helicase Suv3 (delta1-159) in presence of ATP adjusted to 1*10e-5 of Km of enzyme; type: functional; how it was run: as §2
[16] = Tested for inhibition against 42 pM ATPase activity of human NTPase/Helicase Suv3 (delta1-159) in presence of ATP adjusted to 1*10e-4 of Km of enzyme; type: functional; how it was run: as §2
West Nile virus [17] = assay: Tested for inhibition against 95 pM ATPase activity of west nile virus (WNV) in presence of ATP adjusted to 1*10e-5 of Km of enzyme; type: functional; how it was run: as §2
West Nile virus [18] = assay: Tested for inhibition against 95 pM ATPase activity of west nile virus (WNV) in presence of ATP adjusted to 1*10e-4 of Km of enzyme; type: functional; how it was run: as §2
Hepatitis B virus = assay: Tested for inhibition against […] in cultured human hepatoblastoma 2.2.15 cells; type: functional, organism-based; conditions: HepG2 2.2.15
Flavivirus = assay: Tested for inhibition against Flaviviridae NTPase/helicase (NTPase/helicase Non structural protein 3); type: functional; conditions: Orthoflavivirus
[19] = Antimeasles activity determined; type: functional
Human rhinovirus sp. = assay: Antirhino activity determined; type: functional, organism-based

SMILES | IC50 (Hepatitis C virus [1]) | IC50 [2] | IC50 [3] | IC50 (West Nile virus [4]) | IC50 (Hepatitis C virus [5]) | IC50 [6] | IC50 [7] | IC50 (West Nile virus [8]) | also measured
CO[C@@H]1[C@H](O)[C@@H](CO)O[C@H]1n1cnc2c(=O)[nH][nH]c(=O)c21 | 450 µM | > 500 µM | > 500 µM | 30 µM |  |  |  |  | 
NC1=NC(=O)C2C(N=CN2COCCO)C(=O)N1 (centres undefined) | > 500 µM | > 500 µM |  | > 500 µM |  |  |  |  | 
NC1=NC(=O)C2C(N=CN2COCCOCc2ccccc2)C(=O)N1 (centres undefined) | 11 µM | 150 µM | 5 µM | 5.7 µM | 5.5 µM | > 500 µM | 6 µM | 3.3 µM | 
O=C1NC2C(N=CN2Cc2ccccc2)C(=O)N(Cc2ccccc2)N1 (centres undefined) | > 500 µM | > 500 µM | > 500 µM | 3.5 µM | > 500 µM | > 500 µM | > 500 µM | > 500 µM | 
NC1=NC(=O)C2C(N=CN2[C@H]2O[C@H](CO)[C@@H](O)[C@H]2O)C(=O)N1 (some centres undefined) |  | > 500 µM | > 500 µM |  | 12 µM | 4.5 µM | 3.5 µM | 220 µM | ED200 (Hepatitis C virus [9]): 150 µM; ED200 (West Nile virus [10]): 60 µM
Nc1nc(=O)c2c(ncn2[C@@H]2C[C@H](O)[C@@H](CO)O2)c(=O)[nH]1 | 7 µM | 13 µM | 28 µM | 25 µM | > 500 µM | 2 µM | 150 µM | 5.7 µM | 
CO[C@@H]1[C@H](O)[C@@H](CO)O[C@H]1n1cnc2c(=O)[nH]c(N)nc(=O)c21 |  | > 500 µM | > 500 µM | > 500 µM |  |  |  |  | ED200 (Hepatitis C virus [9]): 350 µM
NC1=NC(=O)C2N=CNC2C(=O)N1 (centres undefined) | > 500 µM | > 500 µM |  | > 500 µM | 200 µM | > 500 µM | 500 µM | 220 µM | 
O=C1NC2N=CNC2C(=O)N(Cc2ccccc2)N1 (centres undefined) | > 500 µM | > 500 µM | > 500 µM | 1.3 µM | > 500 µM | > 500 µM | > 500 µM | > 500 µM | 
NC1=NC(=O)C2C(N=CN2CCOCP(=O)(O)O)C(=O)N1 (centres undefined) | 200 µM | > 500 µM | > 500 µM | 500 µM |  |  |  |  | 
O=C1NNC(=O)C2C(N=CN2C2O[C@H](COP(=O)(O)OP(=O)(O)OP(=O)(O)O)[C@@H](O)[C@H]2O)N1 (some centres undefined) |  |  |  |  |  |  |  |  | IC50 (Hepatitis C virus [11]): 1.5 µM; Ki (Hepatitis C virus [12]): 1.7 µM; IC50 [13]: 40 µM; Ki [14]: 15 µM; IC50 [15]: 125 µM; Ki [16]: 45 µM; IC50 (West Nile virus [17]): 4 µM; Ki (West Nile virus [18]): 2.9 µM
N=C1N=C(N)N=C(N)C2N=CN(C3O[C@@H](COP(=O)(O)OP(=O)(O)OP(=O)(O)O)[C@H](O)[C@@H]3O)C12 (some centres undefined) |  |  |  |  |  |  |  |  | IC50 (Hepatitis C virus [11]): 0.55 µM; Ki (Hepatitis C virus [12]): 0.2 µM; IC50 [13]: 12 µM; Ki [14]: 3.5 µM; IC50 [15]: 40 µM; Ki [16]: 15 µM; IC50 (West Nile virus [17]): 0.15 µM; Ki (West Nile virus [18]): 0.38 µM
N=C1N=C(N)N=C(N)C2N=CN(C3O[C@@H](CO)[C@H](O)[C@@H]3O)C12 (some centres undefined) | > 500 µM | > 500 µM | > 500 µM | > 500 µM |  |  |  |  | 
NC1=NC(=O)C2C(N=CN2[C@@H]2O[C@H](CO)C(O)[C@H]2O)C(=O)N1 (single isomer, unassigned) |  |  |  |  |  |  |  |  | IC50 (Hepatitis B virus): 0.13 µM; IC50 (Flavivirus): > 500 µM
NC1=NC(=O)C2C(N=CN2[C@H]2CC(O)[C@@H](CO)O2)C(=O)N1 (single isomer, unassigned) |  | > 500 µM | > 500 µM | > 500 µM |  |  |  |  | ED200 (Hepatitis C virus [9]): 100 µM
NC1=NC(=O)C2C(N=C(c3ccccc3)N2C2O[C@H](CO)C(O)[C@H]2O)C(=O)N1 (single isomer, unassigned) |  |  |  |  |  |  |  |  | IC50 [19]: 0.5 µM; IC50 (Human rhinovirus sp.): 6.7 µM
O=C1NNC(=O)C2C(N=CN2C2O[C@H](CO)C(O)[C@H]2O)N1 (single isomer, unassigned) | > 500 µM | > 500 µM | > 500 µM | > 500 µM |  |  |  |  | 
